Experiments:
[1] = target: Ribosomal protein S6 kinase alpha-5 (Homo sapiens, UniProt O75582); test: Inhibition of RPS6KA5 (unknown origin)
[2] = target: Ribosomal protein S6 kinase beta-1 (Homo sapiens, UniProt P23443); test: Inhibition of RPS6KB1 (unknown origin)
[3] = target: Interleukin-1 receptor-associated kinase 4 (Homo sapiens, UniProt Q9NWZ3); test: Inhibition of IRAK4 (unknown origin)
[4] = target: Tyrosine-protein kinase SYK (Homo sapiens, UniProt P43405); conditions: dose 100.0 nM
[5] = target: G protein-coupled receptor kinase 3 (Homo sapiens, UniProt P35626); test: Inhibition of ADRBK2 (unknown origin)
[6] = target: Testis-specific serine/threonine-protein kinase 2 (Homo sapiens, UniProt Q96PF2); test: Inhibition of STK22B (unknown origin)
[7] = target: Platelet-derived growth factor receptor beta (Homo sapiens, UniProt P09619); test: Inhibition of PDGFRB (unknown origin)
[8] = target: Mitogen-activated protein kinase 9 (Homo sapiens) (UniProt P45984); conditions: dose 100.0 nM
[9] = target: Homeodomain-interacting protein kinase 4 (Homo sapiens, UniProt Q8NE63); test: Inhibition of HIPK4 (unknown origin)
[10] = target: Mitogen-activated protein kinase 1 (Homo sapiens, UniProt P28482); conditions: dose 100.0 nM
[11] = target: Vascular endothelial growth factor receptor 2 (Homo sapiens, UniProt P35968); test: Inhibition of KDR (unknown origin)
[12] = target: Tyrosine-protein kinase ABL1 (Homo sapiens) (UniProt P00519); conditions: dose 100.0 nM
[13] = Antiproliferative activity against human CHRF-288-11 cells harboring JAK2T875N mutant measured after 72 hrs by Alamar blue staining based analysis; assay type: functional, cell-based; conditions: CHRF-288-11, 72 h
Procedure, shortened: (§1)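 Cells were exposed for 72 h at 37 °C under 5% CO2 to compound made up as DMSO stock and diluted in culture medium. Proliferation was then read by Alamar Blue.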

[14] = target: Myosin light chain kinase 2, skeletal/cardiac muscle (Homo sapiens, UniProt Q9H1R3); test: Inhibition of MYLK2 (unknown origin)
BaF3 = test: Antiproliferative activity against mouse BaF3 cells harboring TEL-JAK2 measured after 72 hrs by Alamar blue staining based analysis; assay type: functional, cell-based; conditions: BaF3, 72 h
Procedure, shortened: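 Murine Ba/F3 cells carrying TEL/JAK2 or TEL/JAK3 fusions, grown in DMEM with 10% fetal calf serum. Compound stocks in DMSO were diluted in culture medium. Proliferation was read by Alamar Blue after 72 h incubation at 37 °C under 5% CO2.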

[15] = target: Mitogen-activated protein kinase 12 (Homo sapiens, UniProt P53778); test: Inhibition of MAPK12 (unknown origin)
MV4-11 = test: Antiproliferative activity against human MV4-11 cells measured after 72 hrs by Alamar blue staining based analysis; assay type: functional, cell-based; conditions: MV4-11, 72 h; procedure, shortened: as §1
[16] = target: Serine/threonine-protein kinase PLK1 (Homo sapiens, UniProt P53350); test: Inhibition of PLK1 (unknown origin)
[17] = target: Tyrosine-protein kinase receptor TYRO3 (Homo sapiens, UniProt Q06418); test: Inhibition of TYRO3 (unknown origin)
[18] = target: Platelet-derived growth factor receptor alpha (Homo sapiens, UniProt P16234); conditions: dose 100.0 nM
K562 = test: Antiproliferative activity against human K562 cells measured after 72 hrs by Alamar blue staining based analysis; assay type: functional, cell-based; conditions: K562, 72 h; procedure, shortened: as §1
[19] = Inhibition of CDK2/cyclin A (unknown origin); set-up: species or system Homo sapiens
[20] = target: cAMP-dependent protein kinase catalytic subunit alpha (Homo sapiens, UniProt P17612); test: Inhibition of PRKACA (unknown origin)
[21] = target: Misshapen-like kinase 1 (Homo sapiens) (UniProt Q8N4C8); conditions: dose 100.0 nM
[22] = target: Serine/threonine-protein kinase D1 (Homo sapiens, UniProt Q15139); test: Inhibition of PRKD1 (unknown origin)
[23] = target: Homeodomain-interacting protein kinase 1 (Homo sapiens, UniProt Q86Z02); conditions: dose 100.0 nM
[24] = target: Serine/threonine-protein kinase BRSK1 (Homo sapiens, UniProt Q8TDC3); test: Inhibition of BRSK1 (unknown origin)
Ephrin type-B receptor 1 = Ephrin type-B receptor 1 (Homo sapiens, UniProt P54762); test: Inhibition of EPHB1 (unknown origin)
[25] = target: G protein-coupled receptor kinase 4 (Homo sapiens, UniProt P32298); conditions: dose 100.0 nM
[26] = target: Mitogen-activated protein kinase kinase kinase kinase 2 (Homo sapiens) (UniProt Q12851); conditions: dose 100.0 nM
[27] = target: Ribosomal protein S6 kinase alpha-3 (Homo sapiens, UniProt P51812); test: Inhibition of RPS6KA3 (unknown origin)
[28] = target: Tyrosine-protein kinase receptor TYRO3 (Homo sapiens) (UniProt Q06418); conditions: dose 100.0 nM
[29] = target: Aurora kinase C (Homo sapiens) (UniProt Q9UQB9); conditions: dose 100.0 nM
[30] = target: Leukocyte tyrosine kinase receptor (Homo sapiens, UniProt P29376); test: Inhibition of LTK (unknown origin)
[31] = target: RAC-alpha serine/threonine-protein kinase (Homo sapiens, UniProt P31749); test: Inhibition of AKT1 (unknown origin)
[32] = target: Mitogen-activated protein kinase 8 (Homo sapiens) (UniProt P45983); conditions: dose 100.0 nM
SRSF protein kinase 1 = SRSF protein kinase 1 (Homo sapiens, UniProt Q96SB4); test: Inhibition of SRPK1 (unknown origin)
[33] = target: Serine/threonine-protein kinase pim-1 (Homo sapiens, UniProt P11309); test: Inhibition of PIM1 (unknown origin)
[34] = target: Phosphorylase b kinase gamma catalytic chain, liver/testis isoform (Homo sapiens, UniProt P15735); test: Inhibition of PHKG2 (unknown origin)
[35] = target: Rho-associated protein kinase 2 (Homo sapiens, UniProt O75116); conditions: dose 100.0 nM
[36] = target: Serine/threonine-protein kinase Chk1 (Homo sapiens, UniProt O14757); test: Inhibition of CHEK1 (unknown origin)
Ephrin type-A receptor 2 = Ephrin type-A receptor 2 (Homo sapiens, UniProt P29317); test: Inhibition of EPHA2 (unknown origin)
[37] = target: Protein kinase C alpha type (Homo sapiens, UniProt P17252); test: Inhibition of PRKCA (unknown origin)
[38] = target: High affinity nerve growth factor receptor (Homo sapiens, UniProt P04629); conditions: dose 100.0 nM
[39] = target: Serine/threonine-protein kinase PAK 2 (Homo sapiens, UniProt Q13177); test: Inhibition of PAK2 (unknown origin)
Chain of Serine/threonine-protein kinase PAK 2 (Q13177 whole entry): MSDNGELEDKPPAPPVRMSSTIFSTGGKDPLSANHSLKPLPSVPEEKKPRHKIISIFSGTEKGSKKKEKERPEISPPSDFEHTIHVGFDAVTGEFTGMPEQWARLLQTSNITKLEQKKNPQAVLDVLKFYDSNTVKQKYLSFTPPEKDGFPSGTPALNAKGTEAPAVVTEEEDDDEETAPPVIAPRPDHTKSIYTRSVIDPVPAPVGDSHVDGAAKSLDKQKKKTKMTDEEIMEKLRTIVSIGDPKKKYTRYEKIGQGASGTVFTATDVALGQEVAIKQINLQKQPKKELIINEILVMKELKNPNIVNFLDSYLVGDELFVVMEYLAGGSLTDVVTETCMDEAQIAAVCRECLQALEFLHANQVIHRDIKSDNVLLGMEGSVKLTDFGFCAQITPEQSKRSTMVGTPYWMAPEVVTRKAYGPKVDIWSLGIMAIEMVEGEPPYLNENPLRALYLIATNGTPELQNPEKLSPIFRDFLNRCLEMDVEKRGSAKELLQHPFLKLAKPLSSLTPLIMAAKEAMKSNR

Chain of Serine/threonine-protein kinase D1 (Q15139 whole entry): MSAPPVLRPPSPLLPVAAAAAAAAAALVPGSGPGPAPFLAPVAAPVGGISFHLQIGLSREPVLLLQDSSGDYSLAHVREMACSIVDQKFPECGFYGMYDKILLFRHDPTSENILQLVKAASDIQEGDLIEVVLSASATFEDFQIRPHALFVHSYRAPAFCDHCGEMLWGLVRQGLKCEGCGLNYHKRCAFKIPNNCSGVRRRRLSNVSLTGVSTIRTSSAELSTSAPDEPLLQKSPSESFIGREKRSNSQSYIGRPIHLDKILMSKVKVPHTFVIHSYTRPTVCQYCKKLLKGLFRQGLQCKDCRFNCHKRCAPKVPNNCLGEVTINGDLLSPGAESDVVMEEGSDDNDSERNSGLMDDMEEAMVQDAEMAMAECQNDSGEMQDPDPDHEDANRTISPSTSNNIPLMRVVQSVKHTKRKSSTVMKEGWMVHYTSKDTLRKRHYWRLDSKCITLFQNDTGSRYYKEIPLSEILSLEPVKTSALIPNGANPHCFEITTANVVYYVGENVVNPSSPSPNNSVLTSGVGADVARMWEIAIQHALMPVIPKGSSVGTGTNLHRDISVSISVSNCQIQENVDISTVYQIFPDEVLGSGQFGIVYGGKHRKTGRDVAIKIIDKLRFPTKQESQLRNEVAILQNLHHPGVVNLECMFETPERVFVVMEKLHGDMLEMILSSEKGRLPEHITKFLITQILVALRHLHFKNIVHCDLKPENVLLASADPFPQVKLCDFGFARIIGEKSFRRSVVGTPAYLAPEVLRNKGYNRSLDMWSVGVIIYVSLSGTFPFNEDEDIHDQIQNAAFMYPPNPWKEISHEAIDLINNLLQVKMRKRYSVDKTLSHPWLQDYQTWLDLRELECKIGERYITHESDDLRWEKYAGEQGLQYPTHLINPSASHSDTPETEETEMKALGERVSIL
Chain of G protein-coupled receptor kinase 4 (P32298 whole entry, looked up): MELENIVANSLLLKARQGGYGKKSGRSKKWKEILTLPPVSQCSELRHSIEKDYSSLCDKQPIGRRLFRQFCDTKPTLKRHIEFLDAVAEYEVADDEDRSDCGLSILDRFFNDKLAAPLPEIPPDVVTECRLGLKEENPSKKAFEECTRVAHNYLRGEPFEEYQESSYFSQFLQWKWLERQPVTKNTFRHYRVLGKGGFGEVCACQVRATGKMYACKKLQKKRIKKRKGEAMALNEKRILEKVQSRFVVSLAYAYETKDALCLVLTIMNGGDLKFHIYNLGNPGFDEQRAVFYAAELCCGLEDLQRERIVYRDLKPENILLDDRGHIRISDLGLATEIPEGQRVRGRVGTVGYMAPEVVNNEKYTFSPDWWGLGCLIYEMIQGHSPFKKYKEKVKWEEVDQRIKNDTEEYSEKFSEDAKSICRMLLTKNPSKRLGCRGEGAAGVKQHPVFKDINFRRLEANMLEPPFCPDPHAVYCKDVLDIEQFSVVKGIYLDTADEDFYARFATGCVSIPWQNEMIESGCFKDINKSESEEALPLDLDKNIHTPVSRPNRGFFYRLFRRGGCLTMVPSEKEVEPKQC
Chain of Aurora kinase C (Homo sapiens) (Q9UQB9 whole entry): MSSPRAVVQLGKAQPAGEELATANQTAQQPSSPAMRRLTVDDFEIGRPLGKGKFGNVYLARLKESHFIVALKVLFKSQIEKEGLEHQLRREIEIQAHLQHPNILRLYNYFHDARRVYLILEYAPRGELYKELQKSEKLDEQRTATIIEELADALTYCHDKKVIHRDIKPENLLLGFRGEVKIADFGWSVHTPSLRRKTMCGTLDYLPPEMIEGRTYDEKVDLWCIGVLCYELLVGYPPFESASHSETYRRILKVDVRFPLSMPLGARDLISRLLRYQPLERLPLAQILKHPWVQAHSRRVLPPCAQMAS
Chain of Myosin light chain kinase 2, skeletal/cardiac muscle (Q9H1R3 whole entry): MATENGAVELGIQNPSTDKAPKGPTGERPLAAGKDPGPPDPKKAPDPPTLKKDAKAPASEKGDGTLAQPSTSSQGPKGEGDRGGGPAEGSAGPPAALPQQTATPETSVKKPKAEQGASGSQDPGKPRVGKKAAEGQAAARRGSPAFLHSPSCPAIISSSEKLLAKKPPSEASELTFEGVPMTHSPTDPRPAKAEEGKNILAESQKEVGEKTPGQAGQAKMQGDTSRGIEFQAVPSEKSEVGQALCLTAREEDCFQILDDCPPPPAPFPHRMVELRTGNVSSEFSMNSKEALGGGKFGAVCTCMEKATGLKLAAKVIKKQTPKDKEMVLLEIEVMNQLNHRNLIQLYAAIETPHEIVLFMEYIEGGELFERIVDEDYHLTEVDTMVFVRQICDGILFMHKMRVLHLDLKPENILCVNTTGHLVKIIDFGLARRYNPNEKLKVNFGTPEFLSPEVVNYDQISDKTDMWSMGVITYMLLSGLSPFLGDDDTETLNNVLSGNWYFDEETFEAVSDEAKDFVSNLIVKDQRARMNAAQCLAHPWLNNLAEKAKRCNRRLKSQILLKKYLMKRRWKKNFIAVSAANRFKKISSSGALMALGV
Chain of Testis-specific serine/threonine-protein kinase 2 (Q96PF2 whole entry): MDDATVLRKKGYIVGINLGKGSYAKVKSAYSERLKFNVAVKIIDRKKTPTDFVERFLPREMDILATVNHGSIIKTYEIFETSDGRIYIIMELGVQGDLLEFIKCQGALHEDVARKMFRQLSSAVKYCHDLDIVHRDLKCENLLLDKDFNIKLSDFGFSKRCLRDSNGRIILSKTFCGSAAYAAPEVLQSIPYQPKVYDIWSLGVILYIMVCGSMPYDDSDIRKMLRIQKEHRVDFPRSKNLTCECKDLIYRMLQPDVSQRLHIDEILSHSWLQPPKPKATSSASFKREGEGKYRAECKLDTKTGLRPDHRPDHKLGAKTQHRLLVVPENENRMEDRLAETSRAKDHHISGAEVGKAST
Chain of Serine/threonine-protein kinase BRSK1 (Q8TDC3 whole entry): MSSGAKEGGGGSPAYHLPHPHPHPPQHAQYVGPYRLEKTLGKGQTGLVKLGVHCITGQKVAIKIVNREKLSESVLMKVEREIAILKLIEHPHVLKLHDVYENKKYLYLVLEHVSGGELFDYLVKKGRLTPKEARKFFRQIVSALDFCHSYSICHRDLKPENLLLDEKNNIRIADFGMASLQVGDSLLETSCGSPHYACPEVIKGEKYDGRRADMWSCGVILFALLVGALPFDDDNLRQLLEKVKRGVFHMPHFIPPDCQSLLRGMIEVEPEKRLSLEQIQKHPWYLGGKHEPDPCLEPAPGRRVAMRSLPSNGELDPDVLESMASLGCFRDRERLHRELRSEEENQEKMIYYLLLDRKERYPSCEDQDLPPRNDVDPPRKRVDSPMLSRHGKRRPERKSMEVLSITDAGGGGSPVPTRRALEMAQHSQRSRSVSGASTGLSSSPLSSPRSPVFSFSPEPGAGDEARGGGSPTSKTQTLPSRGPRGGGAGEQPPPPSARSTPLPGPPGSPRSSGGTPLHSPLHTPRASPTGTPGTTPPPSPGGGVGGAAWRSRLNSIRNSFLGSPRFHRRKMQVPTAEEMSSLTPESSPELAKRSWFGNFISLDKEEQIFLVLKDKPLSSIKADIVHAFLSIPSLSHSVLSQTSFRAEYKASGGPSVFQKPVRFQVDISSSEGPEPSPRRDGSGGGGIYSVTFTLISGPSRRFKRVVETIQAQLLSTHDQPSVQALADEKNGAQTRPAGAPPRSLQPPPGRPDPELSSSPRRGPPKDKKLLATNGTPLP
Chain of Mitogen-activated protein kinase 8 (Homo sapiens) (P45983 whole entry): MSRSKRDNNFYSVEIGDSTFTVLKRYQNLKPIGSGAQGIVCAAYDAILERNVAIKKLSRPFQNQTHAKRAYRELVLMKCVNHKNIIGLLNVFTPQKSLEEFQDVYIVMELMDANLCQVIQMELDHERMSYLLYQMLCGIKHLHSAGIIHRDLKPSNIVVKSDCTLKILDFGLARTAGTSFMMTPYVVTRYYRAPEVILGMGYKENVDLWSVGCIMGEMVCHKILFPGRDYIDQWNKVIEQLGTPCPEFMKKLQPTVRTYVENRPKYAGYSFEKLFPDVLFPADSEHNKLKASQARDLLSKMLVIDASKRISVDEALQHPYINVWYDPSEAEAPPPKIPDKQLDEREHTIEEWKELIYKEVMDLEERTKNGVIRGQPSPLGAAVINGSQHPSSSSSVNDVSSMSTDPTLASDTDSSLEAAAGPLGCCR
Chain of Mitogen-activated protein kinase 1 (P28482 whole entry): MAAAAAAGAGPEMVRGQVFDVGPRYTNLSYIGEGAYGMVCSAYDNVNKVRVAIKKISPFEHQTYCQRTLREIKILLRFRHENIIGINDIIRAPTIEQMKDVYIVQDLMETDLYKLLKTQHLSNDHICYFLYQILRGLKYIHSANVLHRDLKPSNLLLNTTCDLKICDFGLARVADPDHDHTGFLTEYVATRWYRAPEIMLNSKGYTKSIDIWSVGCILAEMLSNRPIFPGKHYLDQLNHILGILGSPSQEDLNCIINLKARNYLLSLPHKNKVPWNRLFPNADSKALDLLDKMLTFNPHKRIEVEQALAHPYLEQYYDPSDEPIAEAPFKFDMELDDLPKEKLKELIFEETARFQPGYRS

SMILES: N#CCNC(=O)c1ccc(-c2ccnc(Nc3ccc(N4CCOCC4)cc3)n2)cc1 [MOMELOTINIB]
- IC50 [1]: > 1000 nM
- IC50 [2]: < 1000 nM
- IC50 [3]: > 1000 nM
- inhibition [4]: < 50%
- IC50 [5]: > 1000 nM
- IC50 [6]: > 1000 nM
- IC50 [7]: > 1000 nM
- inhibition [8]: < 50%
- IC50 [9]: < 1000 nM
- inhibition [10]: < 50%
- IC50 [11]: < 1000 nM
- inhibition [12]: < 50%
- IC50 [13]: 1 nM
- IC50 [14]: < 1000 nM
- IC50 (BaF3): 724 nM
- IC50 [15]: > 1000 nM
- IC50 (MV4-11): 3000 nM
- IC50 [16]: > 1000 nM
- IC50 [17]: < 1000 nM
- inhibition [18]: < 50%
- IC50 (K562): 58000 nM
- IC50 [19]: < 100 nM
- IC50 [20]: > 1000 nM
- inhibition [21]: < 50%
- IC50 [22]: < 100 nM
- inhibition [23]: < 50%
- IC50 [24]: < 1000 nM
- IC50 (Ephrin type-B receptor 1): < 1000 nM
- inhibition [25]: < 50%
- inhibition [26]: < 50%
- IC50 [27]: > 1000 nM
- inhibition [28]: < 50%
- inhibition [29]: < 50%
- IC50 [30]: > 1000 nM
- IC50 [31]: > 1000 nM
- inhibition [32]: > 50%
- IC50 (SRSF protein kinase 1): > 1000 nM
- IC50 [33]: > 1000 nM
- IC50 [34]: > 1000 nM
- inhibition [35]: > 50%
- IC50 [36]: > 1000 nM
- IC50 (Ephrin type-A receptor 2): > 1000 nM
- IC50 [37]: > 1000 nM
- inhibition [38]: < 50%
- IC50 [39]: > 1000 nM

Reference: ChEMBL document CHEMBL5705885, “CYT387, a selective JAK1/JAK2 inhibitor: in vitro assessment of kinase selectivity and preclinical studies using cell lines and primary cells from polycythemia vera patients” (Leukemia, 2009)
